Screening data (PubChem BioAssay)
SR-BI DiI inh: inhibitors of SR-BI mediated HDL lipid uptake, primary screen, ldlA[mSR-BI] cells, fluorescence, single point; Scavenger receptor class B member 1 (Mus musculus), Q61009; ldlA[mSR-BI] CHO cells, DiI-HDL uptake fluorescence, 3 h; inhibition, % at 12.5 µM; actives 0.96% (n = 320,000);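 active = mean replicate inhibition of at least 70% and a set share of replicates each scoring 70 or more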;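 note: 0% = median of neutral control wells and 100% = median of positive control wells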
Target sequence (Q61009 whole entry, looked up): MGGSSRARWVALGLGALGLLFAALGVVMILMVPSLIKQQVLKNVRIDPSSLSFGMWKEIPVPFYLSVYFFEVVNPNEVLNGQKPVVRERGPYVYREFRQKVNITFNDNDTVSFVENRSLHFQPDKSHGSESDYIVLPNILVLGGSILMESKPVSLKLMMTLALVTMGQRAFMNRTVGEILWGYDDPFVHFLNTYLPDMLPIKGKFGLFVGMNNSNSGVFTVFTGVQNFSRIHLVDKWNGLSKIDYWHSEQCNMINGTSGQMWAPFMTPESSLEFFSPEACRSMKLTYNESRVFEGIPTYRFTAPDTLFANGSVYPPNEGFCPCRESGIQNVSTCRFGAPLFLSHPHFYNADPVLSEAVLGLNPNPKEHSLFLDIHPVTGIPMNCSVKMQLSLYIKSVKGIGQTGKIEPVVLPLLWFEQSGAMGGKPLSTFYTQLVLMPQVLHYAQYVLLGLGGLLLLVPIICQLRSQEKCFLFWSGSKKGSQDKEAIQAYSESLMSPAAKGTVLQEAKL
SR-BI uptake up: activators of SR-BI mediated DiI-HDL uptake, primary screen, ldlA[mSR-BI] CHO cells, DiI fluorescence; 3 h; 100 = double the neutral-control signal; activation, % at 12.5 µM; actives 0.096% (n = 320,000);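 active = mean replicate activation of at least 60% and every replicate at or above 60%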;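 note: 0% = median plate neutral-control signal and 100% = twice that signal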
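system = CHO ldlA[mSR-BI] cells, LDL receptor-null, SR-BI overexpressing | medium = Ham's F12 with 0.5% BSA, HEPES 25 mM, pH 7.4 | probe or stimulus = DiI-HDL 10 µg/mL | compound dosing = single-point compound dose | incubation = compound exposure 3 h, 37 °C | technique = DiI fluorescence, bottom read | read-out = cell-associated DiI fluorescence as measure of HDL uptake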
CAL PDZ FP-1: untagged CAL PDZ binding inhibitors, primary screen, biochemical, fluorescence polarization, HTS; inhibition, % at 24.9 µM; purified CAL PDZ, TMR-peptide fluorescence polarization, 1 h; actives 0.92% (n = 300,000);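 active = mean inhibition of at least 30% with at least half of replicates also reaching 30%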;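 note: 0% = DMSO neutral control and 100% = excess unlabeled competitor peptide PRC23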
CAL PDZ FP-2: CAL PDZ peptide-binding inhibitors, primary screen, biochemical, fluorescence polarization, Cer-tagged CAL PDZ, HTS; inhibition, % at 20 µM; actives 0.02% (n = 330,000); purified CAL PDZ, TMR-peptide fluorescence polarization, 1 h;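 active = highest replicate inhibition of at least 40%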;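 note: plate controls were DMSO neutral control wells for no effect and unlabeled competitor peptide control wells for full effect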
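Read-out basis: mP drop reported as inhibition | Assay system: Tagged CAL PDZ protein CerCALP, purified | Benchmarks: Unlabelled peptide for full inhibition, DMSO wells as neutral | Schedule: 1 h incubation at room temperature before polarization reading | Buffer or medium: Sodium phosphate/NaCl buffer pH 7.4 with TCEP, IgG, Thesit | Doses: Single point, 20 µM | Measured by: Fluorescence polarization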
ATG4B inh: ATG4B protease inhibitors, primary screen, biochemical, fluorescence, uHTS; ATG4B cleavage of LC3-PLA2, NBD-HPC fluorescence, 1 h; actives 0.51% (n = 340,000); inhibition, % at 8.33 µM; Cysteine protease ATG4B (Homo sapiens), Q9Y4P1; in the data active = inhibition above about 40%
Active calls of the source: *; u = inconclusive; x = no result given. Most compounds without a hit are left out; they make up all but 2.3% or so of the library.

SMILES	SR-BI DiI inh	SR-BI uptake up	CAL PDZ FP-1	CAL PDZ FP-2	ATG4B inh
CC(=O)NCCNC(=O)c1oc2ccccc2c1CSc1ncn[nH]1	-5	5	72*	-1	-8
Cc1ccc(/C=N\NC(=O)CCc2n[nH]c(=O)[nH]c2=O)o1	-14	14	-1	-2	-14
O=C(COC(=O)c1ccccn1)Nc1ncc(C(F)(F)F)cc1Cl	-11	11	-3	x	3
CCOc1ccccc1-n1c(SCC(=O)N(CC)CC)nnc1-c1ccccn1	-14	14	x	0	-5
CC1CCc2cc(F)ccc2N1C(=O)c1cccs1 (configuration not stated)	13	-13	32*	-1	-21
COc1ccccc1NC(=O)c1c(Nc2ccccc2F)sc(C(=O)Nc2cccc(Cl)c2)c1N	75*	-75	7	1	20
COc1ccc(C)cc1NC(=O)C(=O)c1cn(CC(=O)N2CCCC2)c2ccccc12	u	-77	-1	-5	1
O=C(N/N=C/c1cc(Cl)cc([N+](=O)[O-])c1O)c1ccc2c(c1)OCO2	124*	-124	7	0	5
CCOC(=O)c1sc2nc(-c3ccco3)c3c(c2c1N)CC(C)(C)OC3	75*	-75	-7	x	5
O=C(Nc1ccc(-c2csc(Nc3ccc(Cl)cc3)n2)cc1)c1ccccc1	93*	-93	-2	0	15
Cc1ccccc1-n1nc2c(c1NC(=O)c1cc3ccccc3o1)CS(=O)(=O)C2	5	-5	-3	-2	-4
O=C(Oc1ccc2ccc(=O)oc2c1)c1ccco1	-15	15	6	-1	-13
CCC(=O)N1Cc2ccccc2-c2ccccc2C1=O	x	x	x	x	41*
NCCn1c(-c2ccccc2)cc(C(=O)O)c1-c1ccccc1F	-20	20	-2	0	-5
O=C(N/N=C1\CC(c2ccccc2)Oc2ccccc21)c1cccnc1 (configuration not stated)	36	-36	0	-1	-6
COc1ccc(NC(=O)CN(C)CC(=O)Nc2ccc(Cl)c(S(=O)(=O)N(C)C)c2)cc1	24	-24	40*	-1	-19
N/C(=N\N=C\c1ccco1)SC1CC(=O)N(c2ccccc2)C1=O (configuration not stated)	14	-14	-1	0	-3
COc1ccc(OC)c(NC(=O)CN2C(=O)NC3(CCOc4ccccc43)C2=O)c1 (configuration not stated)	0	0	38*	x	-16
CC(C)(C)C(=O)C(C(c1ccccc1)N1CCOCC1)N1CCOCC1 (configuration not stated)	-25	25	x	0	7
Cc1ccc(OCC(=O)NC(=S)Nc2ccc(Br)cn2)cc1	2	-2	-6	-1	-10
COc1cc(N/N=C(\C)c2ccc(N)cc2)nc(-c2ccccc2)n1	79*	-79	x	0	-5
COc1cc(NC(=O)c2cc([N+](=O)[O-])ccc2N2CCOCC2)ccc1NC(=O)c1ccco1	80*	-80	-2	1	-1
Cn1c(C(=O)N2CCN(Cc3ccc4c(c3)OCO4)CC2)cc2c(=O)n(C)c3ccccc3c21	76*	-76	-2	-1	-6
O=c1cc(N2CCOCC2)[nH]c(=O)n1Cc1ccc(F)cc1	-231	231*	x	-1	-17
CC(OC(=O)CCN=C1NS(=O)(=O)c2ccccc21)C(=O)Nc1ccc(F)cc1 (configuration not stated)	-14	14	-1	0	-1
SMILES	SR-BI DiI inh	SR-BI uptake up	CAL PDZ FP-1	CAL PDZ FP-2	ATG4B inh
Cc1cccc(NC(=O)CSc2nc3nc(C)cc(C)n3n2)c1	-25	25	0	-4	-3
O=C(NCc1csc(-c2cccs2)n1)C1CCCCC1	-9	9	33*	0	7
Cc1cc(NC(=O)c2ccc(C)s2)n(-c2nc3ccccc3[nH]2)n1	72*	-72	-3	-2	-18
Cc1noc(/C=C/c2ccco2)c1S(=O)(=O)N1CCC(C(=O)N(C)Cc2ccccc2)CC1	6	-6	0	-1	1
CC(C)(C)c1cc(C(=O)N/N=C/c2ccc(F)cc2)n(-c2ccccc2)n1	59	-59	-3	-3	15
O=C(c1ccco1)N1CCN(C(=O)c2cccn3c(=O)c4c5c(sc4nc23)CCCC5)CC1	x	x	6	-1	-2
CCOc1cccc(CNc2ccc(O)cc2)c1OCc1ccc(Cl)cc1Cl	80*	-80	6	1	24
Cc1ccc(NC(=O)CCCC2CCCCC2)c(O)c1	-13	13	-3	-4	-6
O=C(Cc1ccc(NC(=O)C2CCN(C(=O)C3CCCCC3)CC2)cc1)Nc1cccc(C(=O)N2CCCCC2)c1	12	-12	-2	0	-17
COC(=O)CNC(=O)C(C)(C)Oc1ccc(Cl)cc1	-13	13	-5	x	1
O=C(Nc1ccc2cn[nH]c2c1)c1ccccc1F	-1	1	85*	-1	-12
COc1ccccc1NC(=O)Cn1nc(-c2ccncc2)nc1SCC(=O)NC1CCCC1	-2	2	36*	-4	-1
COc1ccc(NC(=O)C(=O)c2cn(CC(=O)N3CCCC3)c3ccccc23)cc1OC	80*	-80	-2	-2	0
O=C(COC(=O)c1cc([N+](=O)[O-])ccc1N1CCOCC1)c1ccc(F)cc1	84*	-84	x	-2	-9
CCCn1c(N)c(N(CCOC)C(=O)CSc2cc(C)c3ccccc3n2)c(=O)[nH]c1=O	-3	3	x	1	2
COc1ccc(/C=N/Nc2nc(-c3ccc(Cl)cc3)cc(C(F)(F)F)n2)c(OC)c1	80*	-80	-1	1	15
COC(=O)Cc1ccc(NC(=S)Nc2cccc(C)n2)cc1	2	-2	53*	-2	16
CCN(CC)S(=O)(=O)c1ccc(NN=c2c(=O)c3ccccc3c2=O)cc1	x	x	1	-2	6
O=C(NCc1ccccn1)C1CCN(S(=O)(=O)c2ccccc2F)CC1	-28	28	-6	-1	-7
Cc1ccc(C(=O)N[C@H](C(=O)OCc2nnc(-c3ccccc3)o2)C(C)C)cc1	-7	7	50*	0	-10
O=C(COC(=O)c1ccc([N+](=O)[O-])s1)Nc1ncc(C(F)(F)F)cc1Cl	10	-10	71*	1	17
